# Screening data from PubChem BioAssay.
# M4 PAM: human M4 muscarinic receptor positive allosteric modulators, primary screen, CHO-K1 cells, Fluo-8 calcium fluorescence. activation, % at 3 µM. 360,000 compounds, 0.4% hits. CHO-K1 hM4/Gqi5, ACh EC20; 0% = ACh EC20, 100% = maximal ACh;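 active means activation above its plate's cutoff, the mean activation of sample wells plus 3 SD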
# M4 antag: human M4 muscarinic receptor antagonists, primary screen, CHO cells, Fluo-8 calcium fluorescence | Muscarinic acetylcholine receptor M4 (Homo sapiens), P08173 | AID 624125, 2012 | inhibition, % at 3 µM | CHO-hM4 cells, ACh EC80 | 360,000 compounds, 0.73% hits;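 active means inhibition above its plate's cutoff, the mean inhibition of sample wells plus 3 SD, cut at about 27% in these data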;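 further: 0% = acetylcholine EC80 with DMSO and 100% = DMSO without agonist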
# M4 ag: human M4 muscarinic receptor agonists, primary screen, CHO-K1 cells, Fluo-8 calcium fluorescence; Muscarinic acetylcholine receptor M4 (Homo sapiens), P08173; CHO-K1 hM4/Gqi5; vehicle 0%, full acetylcholine response 100%; activation, % at 3 µM; 360,000 compounds, 0.14% hits;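 active means activation above the run mean over all test wells plus 3 SD, cut at about 32% in these data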;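 further: peak over basal fluorescence ratio per well then scaled between controls; 0% = DMSO wells and 100% = acetylcholine at EC100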
# M5 antag: human M5 muscarinic receptor antagonists, primary screen, CHO cells, Fluo-8 calcium fluorescence; CHO-hM5 cells, ACh EC80; 360,000 compounds, 0.59% hits; AID 624040, 2012; Muscarinic acetylcholine receptor M5 (Homo sapiens), P08912; inhibition, % at 3 µM;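 active means inhibition above a per-plate cutoff, the mean of that plate's test compounds plus 3 SD, cut at about 27% in these data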;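 further: 0% = acetylcholine EC80 with DMSO and 100% = DMSO without agonist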
# Target sequence (P08912 whole entry, looked up): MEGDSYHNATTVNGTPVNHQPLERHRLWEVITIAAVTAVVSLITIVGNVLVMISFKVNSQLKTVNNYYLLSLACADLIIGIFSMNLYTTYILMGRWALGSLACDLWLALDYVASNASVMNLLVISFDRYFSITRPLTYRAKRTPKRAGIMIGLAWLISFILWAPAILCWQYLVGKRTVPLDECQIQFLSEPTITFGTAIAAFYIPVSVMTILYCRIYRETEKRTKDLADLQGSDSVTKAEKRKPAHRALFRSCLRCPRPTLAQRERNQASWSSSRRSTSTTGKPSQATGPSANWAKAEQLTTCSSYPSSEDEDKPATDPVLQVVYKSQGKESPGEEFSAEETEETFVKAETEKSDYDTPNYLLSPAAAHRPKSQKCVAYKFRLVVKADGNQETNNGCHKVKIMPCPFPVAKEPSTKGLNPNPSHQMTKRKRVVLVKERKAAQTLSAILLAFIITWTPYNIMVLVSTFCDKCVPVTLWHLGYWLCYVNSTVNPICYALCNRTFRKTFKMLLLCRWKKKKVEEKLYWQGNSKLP
# CHRM5 PAM: human M5 muscarinic receptor positive allosteric modulators, primary screen, CHO-K1 cells, Fluo-8 calcium fluorescence | CHO-K1 hM5, ACh EC20 PAM; 0% = ACh EC20, 100% = ACh EC100 | activation, % at 3 µM | 360,000 compounds, 0.3% hits | AID 624038, 2012;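 active means activation above the run cutoff, the mean activation of all test compounds plus 3 SD, cut at about 18% in these data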
#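 system = human M5 receptor in CHO-K1 cells | reagent = EC20 acetylcholine as agonist stimulus | compound dosing = single-point, 3 µM nominal | incubation = Fluo-8 loading 80 min at 37 °C plus 30 min room temperature | detection = Fluo-8 calcium dye fluorescence, kinetic read | benchmarks = low control EC20 acetylcholine (0%), high control EC100 acetylcholine (100%)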
# M5 ag: human M5 muscarinic receptor agonists, primary screen, CHO-K1 cells, Fluo-8 calcium fluorescence; Muscarinic acetylcholine receptor M5 (Homo sapiens), P08912; 360,000 compounds, 0.19% hits; activation, % at 3 µM; CHO-K1 hM5 cells; 0% DMSO wells, 100% maximal acetylcholine response; AID 624037, 2012;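 active means activation above the run's mean over test compounds plus 3 SD, cut at about 23% in these data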;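 further: signal is peak over basal fluorescence ratio across the kinetic read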
# * marks the source's active call; other numbers are inactive results. The list is not random: actives were taken first. Their share in the collection is about 1.8%.
SMILES,M4 PAM,M4 antag,M4 ag,M5 antag,CHRM5 PAM,M5 ag
N#Cc1nc(-c2ccc(F)cc2)oc1N1CCN(C(=O)c2ccco2)CC1,-1.9,-12.4,1.3,12.7,-8.7,-3.5
COc1ccc(OC)c(CCNC(=O)c2ccc3c(c2)N(Cc2ccc(F)cc2)CCS3)c1,-3.7,8.2,0.4,16.9,-6.6,-4.7
CN1CCS/C1=C/C=C1/SC(=S)N(Cc2ccccc2)C1=O,-6.8,21.3,8.9,12.7,-3.8,16.1
COC(=O)c1sc(NC(C)=O)c(C(=O)OC)c1C,20.6*,-6.8,3.2,-4.6,-1.8,-7.9
O=C(c1ccc(Br)s1)N1CCc2ccccc2C1,2.9,-2.2,1.3,-3.8,19.1*,-6.7
Cc1cc(C)c(C#N)c(SCC(=O)c2cccs2)n1,75.4*,36.8*,4.9,6.5,-7.3,-6.1
COc1ccc(C(=O)Nc2ccccc2C(=O)N2CCOCC2)cc1OC,-2.2,-9.5,1.6,6.1,2.2,0.9
O=C(Nc1cc(S(=O)(=O)N2CCOCC2)ccc1N1CCCC1)c1cccnc1Cl,11.0,27.7*,0.5,-0.1,2.5,1.9
CSc1ccc(CCNC(=O)Cn2ncc3c([nH]c4ccccc43)c2=O)cc1,15.4*,16.5,2.2,18.8,-3.0,-3.9
CC(=O)c1cc2c(cc1NC(=O)C1CCC1)OCO2,23.6*,-0.8,2.4,-9.6,14.3,-3.6
Fc1ccccc1-c1nc(NCC2CC2)nc2ccsc12,-3.9,10.1,-2.0,2.9,-5.5,-2.7
Cc1ccc(NC(=O)c2ccccc2NS(=O)(=O)c2ccc(F)cc2)cc1S(=O)(=O)N1CCCCC1,-10.4,9.1,10.5,35.1*,-18.0,6.0
CCNC1=C(Cl)C(=O)c2ccccc2C1=O,-0.2,12.1,-0.7,-0.6,-7.9,-5.0
O=C(NC1CCCC1)c1nc(-c2ccco2)oc1-c1ccccc1,-3.1,-1.8,6.9,6.9,-5.1,-1.1
O=C(NCCO)C(=O)Nc1cc2c3c(c1)CC(=O)N3CCC2,14.3*,1.3,-0.7,1.5,8.4,-4.1
CS(=O)(=O)N(CC(=O)N1CCc2ccccc2C1)c1ccccc1Br,16.3*,22.0,7.9,16.7,0.7,2.5
CCOC(=O)C1(C)CCCCN1C(=O)c1cccc(Cl)c1 (stereo not given),5.7,-11.0,-0.4,4.2,-2.2,0.7
COc1ccc(C2/C(=C(/O)c3ccc4c(c3)CC(C)O4)C(=O)C(=O)N2CCCN2CCOCC2)cc1 (stereo not given),5.5,7.3,0.9,-21.7,20.0*,-0.1
COc1cccc(N2C(=NC(=O)COc3ccccc3)SC3CS(=O)(=O)CC32)c1 (stereo not given),-4.4,-10.9,1.0,8.4,-3.5,-4.9
COc1ccc(Cl)cc1CC=NNC(=O)c1ccncc1,5.3,-11.8,0.8,-1.4,-2.3,3.4
S=c1[nH]nc(-c2ccncc2)n1/N=C/c1cn(-c2ccccc2)nc1-c1ccccc1,8.8,0.1,12.3,4.7,22.7*,17.3
CCOC(=O)c1ccc2c(c1)n(CC)c(/C=C/N(C)c1ccccc1)[n+]2CC,-6.7,-2.4,-0.1,-5.3,4.0,-1.4
Cc1snc(SCc2ccc(Cl)cc2)c1C#N,-2.2,5.8,-0.7,8.0,-2.2,-2.5
CC1Oc2ccccc2N(CC(=O)NC2CC2)C1=O (stereo not given),-3.1,-14.7,2.1,9.6,-2.4,-2.8
CN1CCN(c2ccccc2NC(=O)C(Cc2ccccc2)n2cccc2)CC1 (stereo not given),-12.5,31.9*,6.0,1.4,-3.2,-2.1
CCCCNC(=O)COCc1cc(-c2ccc3c(c2)OCO3)on1,15.2*,-4.9,6.3,8.3,-5.9,-1.3
